One assay deals with K562. Kind of assay: Cell growth inhibition of human K562 cells after 48 hrs. It is filed as functional, cell-based. The following applies: K562, 48 h. The procedure, abridged:
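K562 human chronic myelogenous leukemia cells cultured in Quantum 263 medium with streptomycin and penicillin G at 37 °C, 5% CO2. Seeded at 2 × 10⁵ cells/mL, exposed 48 h to compounds in DMSO/methanol 1:1 (vehicle 0.5%). Cells counted in Neubauer chamber and expressed as % of untreated control. Triplicate wells, three experiments. IC50 by nonlinear regression.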

For a further assay, the target named is Tubulin (Sus scrofa). Nature of the assay: Inhibition of tubulin polymerization using porcine brain microtubule protein.

As a reminder, the IC50 is the point on the concentration scale where inhibition reaches its midpoint. A higher IC50 goes with a need for much substance.

Each structure is given as a SMILES string. A value given as a limit tells only on which side of the number the result lay.

In the case of `COc1ccc(CO/N=C2\c3cccc(Cl)c3C(=O)c3cccc(Cl)c32)cc1`, the IC50 in the assay on K562 was greater than 12000 nM; at Tubulin (Sus scrofa) it was greater than 10000 nM.

Regarding `COc1ccc(C(=O)O/N=C2\c3cccc(Cl)c3C(=O)c3cccc(Cl)c32)cc1`, the concentration for half-maximal inhibition (IC50) in the assay on K562 was 12000 nM; at Tubulin (Sus scrofa), greater than 10000 nM.

The compound `COc1ccc(CON=C2c3cccc(Cl)c3C(=O)c3c(Cl)cccc32)cc1` gave an IC50 in the assay with K562 greater than 12000 nM.

Consider `COc1ccc(CON=C2c3cccc(OC)c3C(=O)c3c(OC)cccc32)cc1O`, for which the IC50 in the assay on K562 is 2400 nM; against Tubulin (Sus scrofa), greater than 10000 nM.

Turning to `COc1cc(CON=C2c3ccccc3C(=O)c3ccccc32)cc(OC)c1OC`, in the assay on K562, the IC50 is greater than 12000 nM.

In the assay with K562, `COc1ccc(S(=O)(=O)O/N=C2\c3cccc(Cl)c3C(=O)c3cccc(Cl)c32)cc1` showed an IC50 greater than 12000 nM.

In the assay on K562, `O=C1c2c(Cl)cccc2C(=NO)c2cccc(Cl)c21` registered an IC50 greater than 9000 nM.

Take `COc1ccc(CON=C2c3ccccc3C(=O)c3ccccc32)cc1O`: the half-inhibitory concentration (IC50) with K562 turned out to be 110 nM; against Tubulin (Sus scrofa), 1430 nM.

For `O=C1c2ccccc2C(=NOCc2ccc([N+](=O)[O-])cc2)c2ccccc21`, the IC50 in the assay with K562 was greater than 11000 nM.

As to `COc1ccc(C(=O)ON=C2c3ccccc3C(=O)c3ccccc32)cc1`, the IC50 in the assay on K562 is 3000 nM; against Tubulin (Sus scrofa), greater than 10000 nM.

In the assay with K562, `COc1cc(C(=O)O/N=C2\c3cccc(Cl)c3C(=O)c3cccc(Cl)c32)cc(OC)c1OC` came in with an IC50 greater than 14000 nM.

Consider `COc1ccc(S(=O)(=O)ON=C2c3ccccc3C(=O)c3ccccc32)cc1`, for which the IC50 with K562 was 3000 nM; on Tubulin (Sus scrofa) it was greater than 10000 nM.

On to `COc1ccc(CON=C2c3cccc(OC)c3C(=O)c3c(OC)cccc32)cc1`, for which the IC50 in the assay with K562 was 3400 nM; against Tubulin (Sus scrofa), greater than 10000 nM.

The compound `O=C1c2ccccc2C(=NO)c2ccccc21` came in with an IC50 in the assay on K562 of 3000 nM.

Turning to `COc1ccc(C(=O)ON=C2c3ccccc3C(=O)c3ccccc32)cc1O`, in the assay on K562, half-maximal inhibition (IC50) required 2000 nM.

In turn, `COc1cc(C(=O)ON=C2c3ccccc3C(=O)c3ccccc32)cc(OC)c1OC` registered an IC50 in the assay on K562 greater than 12000 nM.

`COc1cc(CO/N=C2\c3cccc(Cl)c3C(=O)c3cccc(Cl)c32)cc(OC)c1OC`: the IC50 with K562 was greater than 14000 nM.

`COc1ccc(C(=O)ON=C2c3cccc(Cl)c3C(=O)c3c(Cl)cccc32)cc1` showed a concentration for half-maximal inhibition (IC50) in the assay with K562 greater than 12000 nM.

As for `O=C1c2cccc(Cl)c2/C(=N\O)c2cccc(Cl)c21`, 1600 nM corresponded to half-maximal inhibition in the assay with K562 (IC50).

Consider `COc1ccc(CON=C2c3ccccc3C(=O)c3ccccc32)cc1`, for which the values for the IC50 in the assay on K562 and on Tubulin (Sus scrofa) were 370 nM and 1050 nM, respectively.

`O=C1c2ccccc2C(=NOCc2ccc(Cl)cc2)c2ccccc21`: the IC50 in the assay with K562 came out at 10000 nM.

`COc1cc(C(=O)ON=C2c3ccccc3C(=O)c3ccccc32)ccc1O`: half-maximal inhibition in the assay with K562 (IC50) was put at 3000 nM.

The compound `COc1cccc2c1C(=O)c1c(OC)cccc1C2=NO` had an IC50 with K562 of 900 nM.

`O=C1c2cccc(Cl)c2/C(=N/O)c2cccc(Cl)c21` showed an IC50 with K562 of 1600 nM.

`O=C1c2ccccc2C(=NOCc2ccccc2)c2ccccc21`: the IC50 with K562 stood at 7000 nM.

The values are drawn from ChEMBL document CHEMBL1208685, “Synthesis, antiproliferative activity and inhibition of tubulin polymerization by anthracenone-based oxime derivatives” (Eur J Med Chem, 2010).
